Experimental data published in ChEMBL document CHEMBL4138193, “Novel indole and triazole based hybrid molecules exhibit potent anti-adipogenic and antidyslipidemic activity by activating Wnt3a/β-catenin pathway” (Eur J Med Chem, 2018).
The source made the active and inactive calls. No cut-off for these calls is given here.

How the values were obtained:
[1] = system: 3T3-L1; test: Anti-adipogenic activity in mouse 3T3L1 cells assessed as inhibition of adipogenesis after 20 mins by Oil Red O staining based assay; format: functional, cell-based; conditions: 3T3-L1, 20 min
How it was run: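 3T3-L1 preadipocytes differentiated with compound at 0.1, 1, 3, 10, 30, 100 and 300 µM. Oil red O absorbance read at 492 nm, concentrations log-transformed and fitted by non-linear regression to give IC50. Two to three independent experiments, mean ± SEM.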

[2] = system: 3T3-L1; test: Anti-adipogenic activity in mouse differentiated 3T3L1 cells assessed as inhibition of adipogenesis at 20 uM after 20 mins by Oil Red O staining based assay; format: functional
How it was run: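 3T3-L1 preadipocytes given 20 µM compound with differentiation media. Oil red O stain (20 min) extracted, absorbance at 492 nm measured against MDI+ control, n=3, mean ± SD, Student t test.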

[3] = system: Syrian golden hamster; test: Induction of reverse cholestrol transport in high fat diet-induced dyslipidemia Syrian Golden hamster model assessed as increase in ABCG8 mRNA expression in eWAT at 100 mg/kg, po administered for 1 week by qRT-PCR analysis; format: functional, organism-based; conditions: Mesocricetus auratus
[4] = system: Syrian golden hamster; test: Induction of reverse cholestrol transport in high fat diet-induced dyslipidemia Syrian Golden hamster model assessed as increase in ABCG5 mRNA expression in eWAT at 100 mg/kg, po administered for 1 week by qRT-PCR analysis; format: functional, organism-based; conditions: Mesocricetus auratus
[5] = system: Syrian golden hamster; test: Induction of reverse cholestrol transport in high fat diet-induced dyslipidemia Syrian Golden hamster model assessed as decrease in CETP mRNA expression in liver at 100 mg/kg, po administered for 1 week by qRT-PCR analysis; format: functional, organism-based; conditions: Mesocricetus auratus
[6] = system: Syrian golden hamster; test: Induction of reverse cholestrol transport in high fat diet-induced dyslipidemia Syrian Golden hamster model assessed as increase in SCARB1 mRNA expression in liver at 100 mg/kg, po administered for 1 week by qRT-PCR analysis; format: functional, organism-based; conditions: Mesocricetus auratus
[7] = system: Syrian golden hamster; test: Induction of reverse cholestrol transport in high fat diet-induced dyslipidemia Syrian Golden hamster model assessed as decrease in NPCL1 mRNA expression in liver at 100 mg/kg, po administered for 1 week by qRT-PCR analysis; format: functional, organism-based; conditions: Mesocricetus auratus
[8] = system: Syrian golden hamster; test: Induction of reverse cholestrol transport in high fat diet-induced dyslipidemia Syrian Golden hamster model assessed as increase in LCAT mRNA expression in liver at 100 mg/kg, po administered for 1 week by qRT-PCR analysis; format: functional, organism-based; conditions: Mesocricetus auratus
[9] = system: Syrian golden hamster; test: Induction of reverse cholestrol transport in high fat diet-induced dyslipidemia Syrian Golden hamster model assessed as decrease in CYP7A1 mRNA expression in liver at 100 mg/kg, po administered for 1 week by qRT-PCR analysis; format: functional, organism-based; conditions: Mesocricetus auratus
[10] = system: Syrian golden hamster; test: Induction of reverse cholestrol transport in high fat diet-induced dyslipidemia Syrian Golden hamster model assessed as increase in ABCA1 mRNA expression in eWAT at 100 mg/kg, po administered for 1 week by qRT-PCR analysis; format: functional, organism-based; conditions: Mesocricetus auratus

Row | SMILES | inhibition at 20 µM [2] [%] | further results
1 | CC(=O)N(Cc1cn(Cc2cccc(F)c2F)nn1)Cc1cn(S(=O)(=O)c2ccc(C)cc2)c2ccccc12 | 39.5 | IC50 [1]: 9.1 µM
2 | COc1ccc(Cn2cc(CN(Cc3cn(S(=O)(=O)c4ccc(C)cc4)c4ccccc34)S(=O)(=O)c3ccc(C)cc3)nn2)c(OC)c1OC | -18 | 
3 | CC(=O)N(Cc1cccc(F)c1F)Cc1cn(S(=O)(=O)c2ccc(C)cc2)c2ccccc12 | 57.5 | IC50 [1]: 17.5 µM
4 | Fc1cccc(CNCc2ccccc2)c1F | -38.5 | 
5 | Cc1ccc(S(=O)(=O)N(Cc2cn(Cc3ccccc3)nn2)Cc2c(-c3ccccc3)c3ccccc3n2S(=O)(=O)c2ccc(C)cc2)cc1 | 0.03 | 
6 | Cc1ccc(S(=O)(=O)n2cc(CN(Cc3cn(Cc4ccccc4)nn3)S(=O)(=O)c3ccccc3)c3ccccc32)cc1 | -18 | 
7 | Cc1ccc(S(=O)(=O)N(Cc2cn(Cc3ccc(F)cc3F)nn2)Cc2c(C)c3ccccc3n2S(=O)(=O)c2ccc(C)cc2)cc1 | -22 | 
8 | Cc1ccc(S(=O)(=O)N(Cc2ccccc2)Cc2cccc(F)c2F)cc1 | -35.7 | 
9 | O=S(=O)(c1ccc(F)cc1)n1cc(CNCc2cccc(F)c2F)c2ccccc21 | 21 | IC50 [1]: 12.4 µM
10 | Cc1ccc(S(=O)(=O)N(Cc2cn(Cc3ccc(F)cc3)nn2)Cc2c(-c3ccccc3)c3ccccc3n2S(=O)(=O)c2ccc(C)cc2)cc1 | -7.6 | 
11 | Cc1ccc(S(=O)(=O)N(Cc2cccc(F)c2F)Cc2cn(S(=O)(=O)c3ccc(C)cc3)c3ccccc23)cc1 | -13.9 | 
12 | Cc1ccc(S(=O)(=O)n2cc(CN(Cc3ccccc3)Cc3cccc(F)c3F)c3ccccc32)cc1 | -13.1 | 
13 | Cc1ccc(S(=O)(=O)N(Cc2cccc(F)c2F)Cc2cn(S(=O)(=O)c3ccc(F)cc3)c3ccccc23)cc1 | -35 | 
14 | Cc1ccc(S(=O)(=O)N(Cc2cn(Cc3ccccc3)nn2)Cc2c(C)c3ccccc3n2S(=O)(=O)c2ccc(C)cc2)cc1 | -5.9 | 
15 | Cc1ccc(S(=O)(=O)N(Cc2cn(Cc3ccc(F)cc3F)nn2)Cc2cn(S(=O)(=O)c3ccc(C)cc3)c3ccccc23)cc1 | 12.3 | 
16 | Fc1cccc(CNCc2c[nH]c3ccccc23)c1F | -1.7 | 
17 | COc1ccc(Cn2cc(CN(Cc3cn(S(=O)(=O)c4ccc(C)cc4)c4ccccc34)S(=O)(=O)c3ccc(C)cc3)nn2)c(OC)c1 | 7.6 | 
18 | Fc1ccc(CNCc2cccc(F)c2F)cc1 | -53.4 | 
19 | Cc1ccc(S(=O)(=O)n2cc(CN(Cc3cn(Cc4cc(F)ccc4F)nn3)S(C)(=O)=O)c3ccccc32)cc1 | 3.4 | 
20 | Cc1ccc(S(=O)(=O)n2c(CN(Cc3cn(Cc4ccc(F)cc4F)nn3)S(C)(=O)=O)c(C)c3ccccc32)cc1 | -20.8 | 

Row | SMILES | inhibition at 20 µM [2] [%] | further results
21 | Cc1ccc(S(=O)(=O)N(Cc2cn(Cc3ccccc3Cl)nn2)Cc2cn(S(=O)(=O)c3ccc(C)cc3)c3ccccc23)cc1 | -4.8 | 
22 | COc1ccc(Cn2cc(CN(Cc3cn(S(=O)(=O)c4ccc(C)cc4)c4ccccc34)S(=O)(=O)c3ccc(C)cc3)nn2)cc1 | 1 | 
23 | Cc1ccc(S(=O)(=O)n2cc(CNCc3cccc(F)c3F)c3ccccc32)cc1 | 46 | IC50 [1]: 30 µM
24 | Cc1ccc(S(=O)(=O)N(Cc2ccc(F)cc2)Cc2cccc(F)c2F)cc1 | -97.7 | 
25 | O=S(=O)(c1ccc(F)cc1)N(Cc1cccc(F)c1F)Cc1cn(S(=O)(=O)c2ccc(F)cc2)c2ccccc12 | -20 | 
26 | Cc1ccc(S(=O)(=O)n2cc(CN(Cc3cccc(F)c3F)S(C)(=O)=O)c3ccccc32)cc1 | -3.3 | 
27 | Cc1ccc(S(=O)(=O)N(Cc2cn(Cc3ccccc3)nn2)Cc2cn(S(=O)(=O)c3ccc(C)cc3)c3ccccc23)cc1 | 3.4 | 
28 | Cc1ccc(S(=O)(=O)n2cc(CN(Cc3cccc(F)c3F)C(=O)C(F)(F)F)c3ccccc32)cc1 | -5.5 | 
29 | COc1cc(OC)c(Cn2cc(CN(Cc3cn(S(=O)(=O)c4ccc(C)cc4)c4ccccc34)S(=O)(=O)c3ccc(C)cc3)nn2)c(OC)c1 | -22 | 
30 | Cc1ccc(S(=O)(=O)n2cc(CN(Cc3cn(Cc4cc(F)ccc4F)nn3)S(=O)(=O)c3ccccc3)c3ccccc32)cc1 | -6.5 | 
31 | CC(C)OC(=O)C(C)(C)Oc1ccc(C(=O)c2ccc(Cl)cc2)cc1 |  | Activity [3]: Active; Activity [4]: Active; Activity [5]: Active; Activity [6]: Active; Activity [7]: Active; Activity [8]: Active; Activity [9]: Active; Activity [10]: Active
32 | O=C(N(Cc1ccc(F)cc1)Cc1cccc(F)c1F)C(F)(F)F | -39.8 | 
33 | O=S(=O)(c1ccc(F)cc1)N(Cc1ccccc1)Cc1cccc(F)c1F | -81.9 | 
34 | CC(=O)N(Cc1cccc(F)c1F)Cc1cn(S(=O)(=O)c2ccc(F)cc2)c2ccccc12 | 25.8 | IC50 [1]: 10.6 µM
35 | Cc1ccc(S(=O)(=O)n2cc(CN(Cc3cn(Cc4ccc(F)cc4)nn3)S(=O)(=O)c3ccccc3)c3ccccc32)cc1 | -21 | 
36 | Cc1ccc(S(=O)(=O)n2cc(CN(Cc3cn(Cc4cccc(F)c4F)nn3)C(=O)C(F)(F)F)c3ccccc32)cc1 | 31.9 | IC50 [1]: 19.1 µM
37 | Cc1ccc(S(=O)(=O)n2cc(CN(Cc3cn(Cc4ccc(F)cc4)nn3)S(C)(=O)=O)c3ccccc32)cc1 | -19.5 | 
38 | O=C(N(Cc1cccc(F)c1F)Cc1cn(S(=O)(=O)c2ccc(F)cc2)c2ccccc12)C(F)(F)F | -52.3 | 
39 | COc1cc(Cn2cc(CN(Cc3c(-c4ccccc4)c4ccccc4n3S(=O)(=O)c3ccc(C)cc3)S(=O)(=O)c3ccc(C)cc3)nn2)cc(OC)c1OC | -10.9 | 
